The list is not random: actives were taken first. Their share in the collection is about 1.8%.
eIF4E-4G inh: eIF4E–eIF4G protein interaction inhibitors, primary screen, biochemical, uHTS, TR-FRET, eIF4GI fragment. Eukaryotic translation initiation factor 4E (Mus musculus) + Eukaryotic translation …. 220,000 tested, 0.37% active. inhibition, % at 21.7 µM. TR-FRET eIF4E-eIF4GI(517-606) binding, 2 h. AID 782, 2007;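 active means inhibition above about 30%, limit read from the data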;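 further: 0% = full FRET control wells and 100% = background wells lacking eIF4GI fragment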
UBC9 SUMO inh: inhibitors of in vitro SUMOylation cascade, primary screen, biochemical, HTRF, uHTS. 290,000 tested, 0.36% active. inhibition, % at 35 µM. SUMO-conjugating enzyme UBC9 (Homo sapiens), P63279. HTRF SUMOylation assay, SAE1/SAE2 + UBC9; in the data active means inhibition above about 50%, passing the limit was not always enough
Target sequence (P63279 whole entry, looked up): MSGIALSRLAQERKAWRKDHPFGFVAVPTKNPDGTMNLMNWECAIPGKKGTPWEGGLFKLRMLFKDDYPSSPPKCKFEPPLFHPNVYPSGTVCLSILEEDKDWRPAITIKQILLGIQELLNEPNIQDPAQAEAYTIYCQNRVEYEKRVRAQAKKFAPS
HCV core dimer: inhibitors of HCV core protein dimerization, primary screen, biochemical, TR-FRET, high-throughput; 300,000 tested, 0.33% active; TR-FRET GST/Flag-core106 dimerization, 1536-well; inhibition, % at 5 µM; AID 1899, 2009;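 active means inhibition above the mean of all tested compounds plus 3 SD, set per screening campaign, cut at about 45% in these data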
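test system = GST/Flag-tagged HCV core106 proteins | probe or stimulus = Eu donor and XL665 acceptor anti-tag antibodies | times = compound-protein-antibody incubation 4 h at 22.5 °C | signal = TR-FRET, excitation 340 nm, emission 617 and 671 nm | measure = percent inhibition of core106 dimerization signal | controls = wells lacking GST-core106 and wells with excess unlabelled core106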
PABP polyA inh: PABP poly(A) RNA binding inhibitors, primary screen, biochemical, fluorescence polarization, uHTS | AID 2014, 2009 | 290,000 tested, 1% active | calls only at 35 µM;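 further: calls also rest on retests at 20 µM and on dose response follow-up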
eIF4H FP inh: human eIF4H binding inhibitors, primary screen, translation initiation inhibitor project, biochemical, uHTS, fluorescence polarization; eIF4H fluorescence polarization binding assay; inhibition, % at 35 µM; 290,000 tested, 0.94% active; AID 2012, 2009;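 further: calls also rest on retests at 20 µM and on dose response follow-up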
PABP1 MLLE inh: inhibitors of PABP1 MLLE–PAM2 peptide binding, primary screen, biochemical, fluorescence polarization, FITC-PAM2, GST-MLLE | Polyadenylate-binding protein 1 (Homo sapiens), P11940 | 360,000 tested, 0.36% active | AID 588489, 2011 | inhibition, % at 20 µM; in the data active means inhibition above about 35%, passing the limit was not always enough;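 further: plate controls were DMSO wells with GST-MLLE for no effect and wells lacking GST-MLLE protein for full effect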
* marks the source's active call; other numbers are inactive results; i = inactive; . = not tested or not shown; + = active, no number. Unless noted, how the calls were made is not given here.

SMILES	eIF4E-4G inh	UBC9 SUMO inh	HCV core dimer	PABP polyA inh	eIF4H FP inh	PABP1 MLLE inh
O=c1c2c3nc4ccccc4nc3n(/N=C/c3ccco3)c2ncn1CCC1=CCCCC1	.	8	46	i	65*	7
O=C(O)c1cn2c3c(ccc(Cl)c3c1=O)OCC2	.	14	-5	i	5	3
COc1ccc(CN(C)C(=O)[C@H]2O[C@@H](n3ccc(=O)[nH]c3=O)[C@H](O)[C@@H]2O)cc1OC	.	.	.	.	.	0
CN(C)CCNS(=O)(=O)c1ccc2c3c(cccc13)C(=O)N2	.	53*	-9	i	9	9
CC(C)C(NC(=O)C12CC3CC(CC(C3)C1)C2)C(=O)NC1=NCCS1 (stereo not drawn)	40*	-8	-1	i	2	.
CCCSCC(=O)Nc1ncc2c(n1)-c1ccccc1CC2	4	4	4	+	58*	7
Cc1cc(=O)oc(C)c1C(=O)Nc1ccc2ncccc2c1	5	24	0	i	125*	42
COc1ccccc1C(=O)NC(CCSC)C(=O)OCC(=O)N1CCCC1=O (stereo not drawn)	.	.	.	.	.	0
Cc1ccc2[nH]c(C)c(CCNC(=O)c3cc4cc([N+](=O)[O-])ccc4oc3=O)c2c1	4	27	50*	i	-12	4
COc1cccc(NC(=O)CN2C(=O)CSc3ccc(S(=O)(=O)N4CCCCC4)cc32)c1	.	.	7	.	.	7
N=c1sccn1CC(=O)NC(c1ccccc1)c1ccccc1	-1	14	-6	i	1.1*	2
CCN1C(=O)[C@H]2[C@H]3CN=C(SCC(=O)c4ccccc4)N3[C@@](C)(C(=O)OC)[C@H]2C1=O	.	.	.	.	.	45*
CC(C)C[C@@H](CN)NC(=O)c1nc[nH]c1C(=O)N[C@@H](CC(C)C)C(=O)CNC[C@H](C)NC(=O)c1nc[nH]c1C(=O)N[C@@H](C)C(=O)O	.	.	.	.	.	5
CCNC(=O)C1(C)CCN(C(=O)c2ccc(C#N)cc2)C1 (stereo not drawn)	.	.	.	.	.	0
CC1(C)CC(CCNC(=O)CCl)(c2ccccc2)CCO1 (stereo not drawn)	0	10	0	i	-10	3
COc1ccc(C(=O)N/C(=C\c2ccco2)C(=O)NCc2cccnc2)cc1	2	2	-1	i	61*	15
CN(c1ccc(C(=O)N2CCN(Cc3ccccc3)CC2)cc1)S(=O)(=O)c1ccc(Cl)cc1	.	-3	-2	i	-3	-8
Cn1cc(-c2csc(C(O)c3ccc(F)cc3)n2)cn1 (stereo not drawn)	.	.	.	.	.	-7
CCN1CCN(c2cc(N3CCN(C(=O)c4ccco4)CC3)c3c4c(onc24)-c2ccccc2C3=O)CC1	.	-27	-35	+	94*	23
COc1ccc(NC(C)C(=O)Nc2ccc(C#N)cc2)cc1Cl (stereo not drawn)	31*	-5	-6	i	2	-14
N#Cc1ccc(CSc2nnc(NC(=O)c3ccc4ncsc4c3)s2)cc1	75*	-71	3	i	-3	-7
NS(=O)(=O)c1ccc(CNC(=O)Cc2cccs2)cc1	.	21	40	i	58*	-28
CCOc1ccc(-n2cc(C(=O)Nc3cccc(Cl)c3)c3cc(OC)c(OC)cc3c2=O)cc1	-1	-2	48*	i	2	1
COc1cc(C(=O)NCC(=O)N/N=C/c2ccc(OC(=O)c3ccco3)cc2)cc(OC)c1OC	0	0	2	i	23	-7
CC(=O)Nc1cccc(NC(=S)Nc2ccc(F)c(Cl)c2)c1	92*	6	-2	i	17	25
O=C(NNC(=O)c1ccccc1Br)c1ccc2nc[nH]c2c1	.	15	0	+	84*	0
O=C1CC(c2ccco2)CC(O)=C1C=Nc1cc(Cl)ccc1Cl (stereo not drawn)	13	62	4	i	104	1
COc1ccccc1-c1nn2c(-c3ccco3)nnc2s1	-3	15	14	i	59*	3
CCN(CCC#N)c1ccc(/C=N/Nc2nc(C)cc(=O)[nH]2)c(C)c1	2	-18	-9	+	2.2*	0
